Reference: ChEMBL document CHEMBL1138853, “Synthesis and antituberculosis activity of a novel series of optically active 6-nitro-2,3-dihydroimidazo[2,1-b]oxazoles” (2006)
Converted amounts (≈) assume the structure as drawn.

Assays:
[1] = system: Mycobacterium tuberculosis; test: Antituberculosis activity against Mycobacterium tuberculosis H37Rv; format: functional
Procedure, shortened: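 Agar dilution on 7H11 plates with drug-susceptible and drug-resistant M. tuberculosis H37Rv strains grown in Middlebrook 7H9 broth. Frozen stocks (-80 °C) diluted to about 10⁶ CFU/mL and spotted with a multipoint inoculator onto drug-containing plates. Drugs dissolved in DMSO and serially diluted 2-fold in DMSO. Read-out: MIC.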

[2] = system: Mycobacterium tuberculosis; test: Reduction in log CFU of Mycobacterium tuberculosis Kurono infected in mouse lung at 50 mg/kg, po relative to control; format: functional
Procedure, shortened: (§1)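 Mice weighing 20-25 g infected intravenously via tail vein with 10⁴ CFU of M. tuberculosis Kurono. Oral dosing once daily at 0.5-50 mg/kg for 10 days (n = 2), starting the day after infection. Sacrificed on day 11; lungs homogenised and dilution-plated on 7H11 agar at 37 °C for 14 days. Mean log CFU reduction calculated against untreated controls.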

[3] = system: Mycobacterium tuberculosis; test: Reduction in log CFU of Mycobacterium tuberculosis Kurono infected in mouse lung at 5 mg/kg, po after 10 days; format: functional; procedure, shortened: as §1
[4] = system: Mycobacterium tuberculosis; test: Reduction in log CFU of Mycobacterium tuberculosis Kurono infected in mouse lung at 0.5 mg/kg, po after 10 days; format: functional; procedure, shortened: as §1
[5] = system: Mycobacterium tuberculosis; test: Reduction in log CFU of Mycobacterium tuberculosis Kurono infected in mouse lung at 10 mg/kg, po after 10 days; format: functional; procedure, shortened: as §1
[6] = system: Mycobacterium tuberculosis; test: Decrease in Mycobacterium tuberculosis count in mouse pulmonary; format: functional, organism-based
Procedure, shortened: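 ICR male mice (20-25 g) infected intravenously via tail vein with 10⁴ CFU of M. tuberculosis Kurono. Dosed orally once daily as a 5% gum arabic suspension for 28 days (n = 6), starting the day after infection. Sacrificed on day 29; lung homogenates plated on 7H11 agar at 37 °C for 14 days. Counts compared with untreated controls.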

Row | SMILES | MIC [1] [µg/mL] | Activity [2] | other results
1 | Cc1ccc(OC[C@@]2(C)Cn3cc([N+](=O)[O-])nc3O2)cc1 | 0.012 (≈ 0.0415 µM) | 2.9 | –
2 | C[C@]1(COc2ccc(N3CCC(Oc4ccccc4)CC3)cc2)Cn2cc([N+](=O)[O-])nc2O1 | 0.39 (≈ 0.866 µM) | 2.8 | –
3 | C[C@@]1(COc2ccccc2)Cn2cc([N+](=O)[O-])nc2O1 | 3.13 (≈ 11.4 µM) | – | –
4 | C[C@]1(COc2ccc(N3CC[S+]([O-])CC3)cc2)Cn2cc([N+](=O)[O-])nc2O1 | 6.25 (≈ 15.9 µM) | – | –
5 | C[C@]1(COc2ccccc2)Cn2cc([N+](=O)[O-])nc2O1 | 0.05 (≈ 0.182 µM) | 2 | –
6 | COc1ccc(OC[C@@]2(C)Cn3cc([N+](=O)[O-])nc3O2)cc1 | 0.05 (≈ 0.164 µM) | 0.72 | –
7 | C[C@]1(COc2ccc(N3CCCCC3)cc2)Cn2cc([N+](=O)[O-])nc2O1 | 0.78 (≈ 2.18 µM) | 1.9 | –
8 | C[C@]1(COc2ccc(N3CCC(Oc4ccc(C(F)(F)F)cc4)CC3)cc2)Cn2cc([N+](=O)[O-])nc2O1 | 0.012 (≈ 0.0231 µM) | 2.2 | –
9 | Cc1ccc(OC2CCN(c3ccc(OC[C@@]4(C)Cn5cc([N+](=O)[O-])nc5O4)cc3)CC2)cc1 | 0.78 (≈ 1.68 µM) | 0.6 | –
10 | C[C@]1(COc2ccc(N3CCC(Oc4ccc(F)cc4)CC3)cc2)Cn2cc([N+](=O)[O-])nc2O1 | 0.39 (≈ 0.832 µM) | 2.2 | –
11 | C[C@]1(COc2ccc(N3CCC(Oc4cccc(OC(F)(F)F)c4)CC3)cc2)Cn2cc([N+](=O)[O-])nc2O1 | 0.024 (≈ 0.0449 µM) | >4.4 | –
12 | C[C@]1(COc2ccc(C(F)(F)F)cc2)Cn2cc([N+](=O)[O-])nc2O1 | 0.2 (≈ 0.583 µM) | >4.4 | –
13 | CO[C@H]1/C=C/O[C@@]2(C)Oc3c(C)c(O)c4c(O)c(c(/C=N/N5CCN(C)CC5)c(O)c4c3C2=O)NC(=O)/C(C)=C\C=C\[C@H](C)[C@H](O)[C@@H](C)[C@@H](O)[C@@H](C)[C@H](OC(C)=O)[C@@H]1C [RIFAMPIN] | 0.1 (≈ 0.122 µM) | – | Activity [3]: 0.5
14 | C[C@]1(COc2ccc(N3CCC(Oc4ccc(Cl)cc4)CC3)cc2)Cn2cc([N+](=O)[O-])nc2O1 | 0.05 (≈ 0.103 µM) | 2.2 | –
15 | CC1(COc2ccccc2)Cn2cc([N+](=O)[O-])nc2O1 (centres undefined) | 0.1 (≈ 0.363 µM) | – | –
16 | C[C@]1(COc2ccc(N3CCSCC3)cc2)Cn2cc([N+](=O)[O-])nc2O1 | 0.78 (≈ 2.07 µM) | 0 | –
17 | C[C@]1(COc2ccc(N3CCOCC3)cc2)Cn2cc([N+](=O)[O-])nc2O1 | 0.78 (≈ 2.16 µM) | 1.3 | –
18 | C[C@]1(COc2ccc(N3CCC(Oc4ccccc4OC(F)(F)F)CC3)cc2)Cn2cc([N+](=O)[O-])nc2O1 | 0.39 (≈ 0.73 µM) | 3 | –
19 | COc1ccc(OC2CCN(c3ccc(OC[C@@]4(C)Cn5cc([N+](=O)[O-])nc5O4)cc3)CC2)cc1 | 0.39 (≈ 0.812 µM) | 0.1 | –
20 | C[C@]1(COc2ccc(N3CCC(Oc4ccc(OC(F)(F)F)cc4)CC3)cc2)Cn2cc([N+](=O)[O-])nc2O1 [DELAMANID] | 0.006 (≈ 0.0112 µM) | >3.8 | Activity [4]: 2.5; Activity [5]: >4.4; Activity [6]: Dose-dependent effect
21 | O=[N+]([O-])c1cn2c(n1)OC(COC/C=C/c1ccccc1)C2 (centres undefined) | 12.5 (≈ 41.5 µM) | – | –
22 | C[C@]1(COc2ccc(OC(F)(F)F)cc2)Cn2cc([N+](=O)[O-])nc2O1 | 0.2 (≈ 0.557 µM) | >3.6 | Activity [4]: 0.4; Activity [5]: 3
23 | O=[N+]([O-])c1cn2c(n1)OC(COCCc1ccccc1)C2 (centres undefined) | 1.56 (≈ 5.39 µM) | – | –
24 | C[C@]1(COc2ccc(Cl)cc2)Cn2cc([N+](=O)[O-])nc2O1 | 0.024 (≈ 0.0775 µM) | >3.1 | –
25 | O=[N+]([O-])c1cn2c(n1)OC(COCc1ccccc1)C2 (centres undefined) | 3.13 (≈ 11.4 µM) | – | –
